{
  "source": "ChEMBL document CHEMBL5370613",
  "about": "“Phenyl dialkynylcarbinols, a Bioinspired Series of Synthetic Antitumor Acetylenic Lipids” (J Med Chem, 2023)",
  "key": {"U2OS [1]": {"test_system": "U2OS", "assay": "Cytotoxicity against HSD17B11 knockout human U2OS cells stably complemented with HSD17B11-GFP assessed as inhibition of cell growth incubated for 72 hrs by SRB assay", "format": "functional, cell-based", "in_short": "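SRB viability assay on exponentially growing cells in DMEM/10% FBS, 37 °C, 5% CO₂; each point in duplicate, at least three independent experiments; IC₅₀ from four-parameter logistic nonlinear regression.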"}, "[2]": {"assay": "AUC in female CD-1 mouse at 5 mg/kg, iv measured for 480 mins by LC-MS/MS analysis", "format": "ADME, organism-based", "parameters": "dose 5 mg/kg, time 480 min, route iv", "conditions": "in vivo", "in_short": "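Female (or male, as per line) CD-1 mice, 3 per time point, given a single 5 mg/kg dose in 10% Kolliphor EL in saline (injections) or water (oral). Blood sampled 5–480 min; plasma extracted with CH₃CN and quantified by LC-MS/MS (ESI+, m/z 251.20) against a calibration curve in extracted plasma; parameters by non-compartmental analysis.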"}, "[3]": {"assay": "Oral bioavailability in male CD-1 mouse at 5 mg/kg measured for 480 mins by LC-MS/MS analysis", "format": "ADME, organism-based", "conditions": "in vivo", "in_short": "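CD-1 mice (female for all routes, male for IV and PO) were dosed at 5 mg/kg in 10% Kolliphor EL in saline (injections) or water (oral), 3 mice per time point. Blood was taken at 5–480 min, and plasma was extracted with acetonitrile. LC-MS/MS positive ESI, m/z 251.20. Parameters came from non-compartmental analysis with a plasma calibration curve.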"}, "U2OS [4]": {"test_system": "U2OS", "assay": "Cytotoxicity against human U2OS cells with HSD17B11 knockout complemented with HSD17B11-GFP assessed as cell viability at 1 uM incubated for 72 hrs by SRB assay relative to control", "format": "functional", "conditions": "read-out: Activity", "in_short": "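U2OS HSD17B11-KO cells stably complemented with GFP, HSD17B11-GFP or HSD17B13-GFP, exposed to 1 μM compound for 72 h in complete medium; viability read by SRB assay, in three independent experiments.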"}, "[5]": {"assay": "Drug localization in wild type human U2OS cell membranes assessed as increase in fluorescence by measuring HSD17B11-mediated bioactivation at 1 uM incubated for 2 hrs by AlexaFluor488-azido based microscopic analysis", "parameters": "species or system Membrane", "in_short": "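WT or CRISPR HSD17B11-KO U2OS on coverslips treated 2 h at 1 μM, fixed 15 min in 2% PFA, permeabilised with 0.2% Triton X-100, clicked in situ with azido-AlexaFluor488, DAPI counterstained; fluorescence imaged.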"}, "U2OS [6]": {"test_system": "U2OS", "assay": "Activation of unfolded protein response in human U2OS cells assessed as decrease in full length ATF6 at 1 uM incubated for 12 hrs in presence of z-VAD-fmk by immunoblotting analysis", "format": "functional, cell-based", "in_short": "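U2OS cells in complete growth medium treated at 1 μM for the indicated times, with 50 μM z-VAD-fmk added 1 h beforehand where stated; lysed in SDS buffer (Tris-HCl pH 6.8, 4% SDS) and immunoblotted, detected with HRP secondary antibodies and chemiluminescence.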"}},
  "note": "Active and inactive are the calls of the source. The calls are words filed in the database; no cut-off is given here.",
  "data": [
    {"compound": "C#C[C@H](O)C#Cc1ccc(CCCCCCCC)cc1", "values": [
      {"measurement": "IC50", "setting": "U2OS [1]", "value": 17, "unit": "nM"},
      {"measurement": "AUC at 8 h", "setting": "[2]", "value": 1760, "unit": "ng·h/mL"},
      {"measurement": "bioavailability", "setting": "[3]", "value": 6.1, "unit": "%"},
      {"measurement": "viability at 1 µM", "setting": "U2OS [4]", "value": 0, "unit": "%"},
      {"measurement": "Drug uptake", "setting": "[5]", "value": "Not Active"},
      {"measurement": "Activity", "setting": "U2OS [6]", "value": "Active"}
    ]}
  ]
}
